# Source: ChEMBL document CHEMBL3399922, “3-Oxoisoxazole-2(3H)-carboxamides and isoxazol-3-yl carbamates: Resistance-breaking acetylcholinesterase inhibitors targeting the malaria mosquito, Anopheles gambiae” (Bioorg Med Chem, 2015)
# Experiments:
# Anopheles gambiae [1] = assay: Tarsal contact toxicity in Anopheles gambiae G3 (MRA-112) assessed as mortality measured at 1000 ug/mL at 24 hrs by filter paper assay; format: functional
# How it was run: (§1)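 Non-blood-fed adult females, 3–5 days old, followed a modified 2006 WHO tube assay. Filter papers (15 × 12 cm) were treated with ethanolic carbamate and dried overnight. Mosquitoes were exposed 1 h, then given 10% sugar water, at 24 ± 1 °C and 75% RH; mortality was read at 24 h. G3 used 20-25/batch in triplicate and Akron 10-15 in duplicate. LC50 was from probit analysis of typically 5-8 concentrations.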
# Anopheles gambiae [2] = assay: Tarsal contact toxicity in Anopheles gambiae G3 (MRA-112) assessed as mortality measured at 24 hrs by filter paper assay; format: functional; how it was run: as §1
# Anopheles gambiae [3] = assay: Tarsal contact toxicity in Anopheles gambiae Akron (MRA-913) assessed as mortality measured at 24 hrs by filter paper assay; format: functional; how it was run: as §1
# Anopheles gambiae [4] = assay: Tarsal contact toxicity in Anopheles gambiae Akron (MRA-913) assessed as mortality measured at 200 ug/mL at 24 hrs by filter paper assay; format: functional; how it was run: as §1
# [5] = Inhibition of recombinant wild-type Anopheles gambiae AChE compound incubated for up to 6 min at approximately 1 min interval; design: unit not given here
# How it was run: (§2)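 Recombinant AgAChE enzymes were incubated with typically five inhibitor concentrations plus an inhibitor-free control. Residual activity v/v0 was read by Ellman assay against a time-matched control, at 23 ± 1°C, pH 7.7, 0.1% (v/v) DMSO. kobs is the slope of ln(v/v0) vs time, from at least two experiments. ki is the slope of kobs vs [I] in the linear, non-saturating range. Duplicate wells.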
# [6] = Inhibition of recombinant Anopheles gambiae AChE G119S mutant compound incubated for up to 60 mins at approximately 10 mins interval; design: unit not given here; how it was run: as §2
# Acetylcholinesterase = Acetylcholinesterase (Homo sapiens, UniProt P22303); assay: Inhibition of recombinant human AChE; design: unit not given here
# Sequence of Acetylcholinesterase (P22303 whole entry): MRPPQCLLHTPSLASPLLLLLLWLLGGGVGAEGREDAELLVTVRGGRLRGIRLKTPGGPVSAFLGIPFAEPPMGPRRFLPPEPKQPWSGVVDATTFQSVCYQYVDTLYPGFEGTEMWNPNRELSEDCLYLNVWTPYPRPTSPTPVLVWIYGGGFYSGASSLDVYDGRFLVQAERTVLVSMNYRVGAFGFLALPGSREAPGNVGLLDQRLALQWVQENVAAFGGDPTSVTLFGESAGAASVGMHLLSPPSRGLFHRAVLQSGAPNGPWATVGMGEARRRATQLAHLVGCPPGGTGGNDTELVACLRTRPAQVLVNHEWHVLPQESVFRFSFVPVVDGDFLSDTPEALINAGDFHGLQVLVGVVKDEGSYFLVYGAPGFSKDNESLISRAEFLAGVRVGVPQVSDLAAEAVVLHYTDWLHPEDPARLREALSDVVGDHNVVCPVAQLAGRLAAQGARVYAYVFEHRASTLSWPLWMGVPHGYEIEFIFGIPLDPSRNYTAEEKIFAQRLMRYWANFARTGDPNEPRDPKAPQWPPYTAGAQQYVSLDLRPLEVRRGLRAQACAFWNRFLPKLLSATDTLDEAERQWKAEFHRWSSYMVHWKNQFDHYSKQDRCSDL
# Anopheles gambiae [7] = assay: Tarsal contact toxicity in Anopheles gambiae Akron (MRA-913) assessed as mortality measured at 1000 ug/mL at 24 hrs by filter paper assay; format: functional; how it was run: as §1
SMILES,mortality at 1000 µg/mL (Anopheles gambiae [1]) [%],LC50 (Anopheles gambiae [2]) [µg/mL],LC50 (Anopheles gambiae [3]) [µg/mL],also measured
CCCC(C)c1cc(OC(=O)N2CCOCC2)no1 (stereo not drawn),10,–,–,–
CNC(=O)O/N=C/C(C)(C)SC [ALDICARB],–,70,32,–
CN(C)C(=O)Oc1cc(C2CC2)on1,0,–,–,–
CN(C)C(=O)n1oc(CCC2CCC2)cc1=O,30,–,–,–
CN(C)C(=O)Oc1cc(CCC2CC2)on1,–,191,198,–
CCC(C)n1cc(OC(=O)NC)cn1 (stereo not drawn),–,96,81,–
CC(C)Cc1cc(=O)n(C(=O)N(C)C)o1,–,201,–,mortality at 200 µg/mL (Anopheles gambiae [4]): 25%; Ki [5]: 252; Ki [6]: 0.55; Ki (Acetylcholinesterase): 30.9
CNC(=O)Oc1cccc2c1OC(C)(C)C2 [CARBOFURAN],–,16,> 5000,–
CN(C)C(=O)Oc1cc(CCC2CCCC2)on1,–,674,–,Ki [5]: 0.6; Ki [6]: 0.12; Ki (Acetylcholinesterase): 13.1
CN(C)C(=O)Oc1cc(C2CCC2)on1,–,349,392,–
CNC(=O)Oc1cccc2c1OC(C)(C)O2 [BENDIOCARB],–,16,> 5000,–
CN(C)C(=O)n1oc(C2CC2)cc1=O,–,278,–,mortality at 1000 µg/mL (Anopheles gambiae [7]): 10%; Ki [5]: 50.5; Ki [6]: 0.2; Ki (Acetylcholinesterase): 103
CC(C)c1cc(OC(=O)N(C)C)no1,–,84,116,–
Cc1cc(OC(=O)N(C)C)no1,0,–,–,–
CCCC(C)c1cc(OC(=O)N2CCCC2)no1 (stereo not drawn),0,–,–,–
CCCC(C)c1cc(=O)n(C(=O)N2CCCC2)o1 (stereo not drawn),77,–,–,–
CN(C)C(=O)n1oc(CCC2CC2)cc1=O,–,133,144,–
CN(C)C(=O)Oc1cc(CCC2CCC2)on1,40,–,–,–
CC(C)CCc1cc(OC(=O)N(C)C)no1,–,415,429,–
CN(C)C(=O)Oc1cc(C2CCCC2)on1,60,–,–,–
CCCC(C)c1cc(=O)n(C(=O)N(CC)CC)o1 (stereo not drawn),15,–,–,–
CCC(C)Cc1cc(OC(=O)N(C)C)no1 (stereo not drawn),30,–,–,–
CCCC(C)c1cc(OC(=O)N(C)CC)no1 (stereo not drawn),–,410,574,–

SMILES,mortality at 1000 µg/mL (Anopheles gambiae [1]) [%],LC50 (Anopheles gambiae [2]) [µg/mL],LC50 (Anopheles gambiae [3]) [µg/mL],also measured
CC(C)Cc1cc(OC(=O)N(C)C)no1,–,253,151,–
CNC(=O)Oc1ccccc1OC(C)C [PROPOXUR],–,39,> 5000,–
CN(C)C(=O)n1oc(C2CCCC2)cc1=O,–,105,118,–
CCCC(C)c1cc(=O)n(C(=O)N2CCC2)o1 (stereo not drawn),78,–,–,–
CN(C)C(=O)n1oc(CCC2CCCC2)cc1=O,0,–,–,–
CCCC(C)c1cc(OC(=O)N(C)C)no1 (stereo not drawn),–,234,296,Ki [5]: 416; Ki [6]: 30.6; Ki (Acetylcholinesterase): 50.9
CCC(C)c1cc(=O)n(C(=O)N(C)C)o1 (stereo not drawn),–,63,129,–
CCCC(C)c1cc(=O)n(C(=O)N(C)C)o1 (stereo not drawn),–,153,75,–
CCC(CC)c1cc(OC(=O)N(C)C)no1,70,–,–,–
CCCCC(CC)c1cc(OC(=O)N(C)C)no1 (stereo not drawn),0,–,–,–
CNC(=O)Oc1cccc(C(C)(C)C)c1,–,37,> 5000,–
CCC(C)Cc1cc(=O)n(C(=O)N(C)C)o1 (stereo not drawn),0,–,–,–
CN(C)C(=O)n1oc(CC(C)(C)C)cc1=O,80,–,–,–
CN(C)C(=O)Oc1cc(CC(C)(C)C)on1,0,–,–,Ki [5]: 0.12; Ki [6]: 0.05; Ki (Acetylcholinesterase): 0.44
CN(C)C(=O)n1oc(C2CCC2)cc1=O,–,79,74,–
CCC(C)c1cc(OC(=O)N(C)C)no1 (stereo not drawn),–,41,58,–
CCC(CC)c1cc(=O)n(C(=O)N(C)C)o1,–,38,40,–
CCCC(C)c1cc(=O)n(C(=O)N(C)CC)o1 (stereo not drawn),–,400,614,–
CC(C)CCc1cc(=O)n(C(=O)N(C)C)o1,–,73,68,Ki [5]: 266; Ki [6]: 0.4; Ki (Acetylcholinesterase): 80.9
CCCC(C)c1cc(=O)n(C(=O)N2CCOCC2)o1 (stereo not drawn),45,–,–,–
CC(C)c1cc(=O)n(C(=O)N(C)C)o1,–,316,182,–
Cc1cc(=O)n(C(=O)N(C)C)o1,0,–,–,–
